Publication PMC8370032 (Bioorganic & medicinal chemistry, 2021)

How the values were obtained:
myeloma cells = details: cited from earlier work
RPMI-8226 cells [1] = experiment: MTT assay; type: cell-based, human; details: RPMI-8226, 48 hours
RPMI-8226 cells [2] = type: cell-based, human
Method in brief: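 RPMI-8226 myeloma cells were exposed to a range of test-compound concentrations for 48 h, with lovastatin 10 μM as positive control. Lysates were immunoblotted for unmodified Rap1a (antibody detects only unmodified protein), H-Ras and β-tubulin (loading), and the same lysates were used for a lambda light chain ELISA (% of untreated control; mean ± SD, n=3; two-tailed t-test, p<0.05). LEC is the lowest concentration giving a visible unmodified Rap1a band plus a significant light chain rise.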

Row | Compound | cytotoxicity in MTT assay (RPMI-8226 cells [1]) | other results
1 | CC(C)=CCC/C(C)=C/Cn1cc(CC(C)(P(=O)([O-])[O-])P(=O)([O-])[O-])nn1.[Na+].[Na+].[Na+].[Na+] [Compound 3] | – | increase in potency in cellular assays compared to the parent compound 1 (myeloma cells): 5 fold
2 | C=C(Cc1cn(C/C=C(\C)CCC=C(C)C)nn1)P(=O)([O-])[O-].[Na+].[Na+] [Compound 11] | neither of the monophosphonates (11, 27), induced cytotoxicity | –
3 | CC(C)=CCC/C(C)=C/Cn1cc(CC(F)(P(=O)([O-])[O-])P(=O)([O-])[O-])nn1.[Na+].[Na+].[Na+].[Na+] [Compound 7, (2-[1-(3,7-Dimethyl-octa-2,6-dienyl)-1H-[1,2,3]triazol-4-yl]-1-fluoro-1-phosphono-ethyl)-phosphonic acid] | induced cytotoxicity | –
4 | CCC(Cc1cn(C/C=C(\C)CCC=C(C)C)nn1)(P(=O)([O-])[O-])P(=O)([O-])[O-].[Na+].[Na+].[Na+].[Na+] [Compound 4] | – | decrease in potency in cellular assays (relative to 1) (myeloma cells): five-fold
5 | CC(C)=CCC/C(C)=C/Cn1cc(CC(O)(P(=O)([O-])[O-])P(=O)([O-])[O-])nn1.[Na+].[Na+].[Na+].[Na+] [Compound 37] | induced cytotoxicity | –
6 | CC(C)=CCC/C(C)=C/Cn1cc(CCP(=O)([O-])[O-])nn1.[Na+].[Na+] [Compound 27] | neither of the monophosphonates (11, 27), induced cytotoxicity | –
7 | CC(C)=CCC/C(C)=C/Cn1cc(CC(CN)(P(=O)([O-])[O-])P(=O)([O-])[O-])nn1.[Na+].[Na+].[Na+].[Na+] [Compound 17] | induced cytotoxicity | –
8 | CC(C)=CCC/C(C)=C/Cn1cc(C=C(P(=O)([O-])[O-])P(=O)([O-])[O-])nn1.[Na+].[Na+].[Na+].[Na+] [Compound 29, Disodium [1-[bis(sodiooxy)phosphoryl]-2-[1-[3,7-dimethylocta-2,6-dien-1-yl]-1H-1,2,3-triazol-4-yl]ethenyl]phosphonate] | induced cytotoxicity | potency in cellular assays relative to cyclopropyl derivative 31 (RPMI-8226 cells [2]): two-fold more potent
